Assay results: ChEMBL document CHEMBL1148372 (J Med Chem, 2004)
pEC50, pIC50, pKi: −log10 of the molar value. Values belong to the compound of their own block, whether it stands above or below them. Calls of active or inactive are those of the source. The calls are words filed in the database; no cut-off is given here.

Key:
[1] = molecular target: T1, D(4) dopamine receptor (Homo sapiens) (UniProt P21917); assay: In vitro efficacy tested on human D4.4 receptor were coexpressed with GRqo5 in HEK293 cells using FLIPR assay (Efficacy relative to 10 uM dopamine); type: cell-based
T1 sequence (whole entry): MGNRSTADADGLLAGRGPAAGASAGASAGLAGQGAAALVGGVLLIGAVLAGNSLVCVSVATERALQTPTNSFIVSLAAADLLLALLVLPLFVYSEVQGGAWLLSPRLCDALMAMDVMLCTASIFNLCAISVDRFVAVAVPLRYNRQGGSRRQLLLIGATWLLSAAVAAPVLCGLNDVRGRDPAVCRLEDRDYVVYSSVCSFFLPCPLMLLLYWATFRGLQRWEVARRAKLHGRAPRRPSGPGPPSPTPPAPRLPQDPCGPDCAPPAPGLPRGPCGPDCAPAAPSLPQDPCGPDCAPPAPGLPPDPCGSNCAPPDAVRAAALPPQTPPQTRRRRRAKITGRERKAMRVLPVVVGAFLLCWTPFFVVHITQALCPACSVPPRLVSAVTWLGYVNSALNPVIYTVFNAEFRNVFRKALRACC
Outline: (§1)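 HEK293 cells coexpressing human D4.4 receptor and Gαqo5, plated at 20 000 cells/well and grown 2 days. Loaded 1 h at 23 °C with 4 µM Fluo-4 plus 0.04% Pluronic F-127 in DPBS, washed four times. Compound added, fluorescence read over 3 min.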

[2] = molecular target: T1, D(4) dopamine receptor (Homo sapiens); assay: In vitro efficacy tested on human Dopamine receptor D4.4 were co-expressed with GRqo5 in HEK293 cells using FLIPR assay (Efficacy relative to 10 uM dopamine); type: cell-based; outline: as §1
Rattus norvegicus [3] = assay: In vivo maximal penile erection in rats 60 min after subcutaneous administration; type: functional
Outline: (§2)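 Conscious male Wistar rats, adapted 60 min to a dim red-lit room, tested between 9:00 a.m. and 3:00 p.m. Dosed subcutaneously, then caged singly and observed directly for 60 min. Percent incidence is the share of animals with one or more erections; 8–30 animals per group. Maximally effective dose is the dose giving peak incidence, with significance versus control.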

Rattus norvegicus [4] = assay: In vivo maximal effective dose tested in rats for erection 60 min after subcutaneous administration; type: functional; outline: as §2
D(4) dopamine receptor [5] = molecular target: T2, D(4) dopamine receptor (Homo sapiens, UniProt P21917); assay: In vitro EC50 tested on HEK293 cells co-transfected with human Dopamine receptor D4.4 using FLIPR assay; type: cell-based; outline: as §1
T2 sequence (P21917 whole entry): T1 sequence (whole entry)

D(4) dopamine receptor [6] = molecular target: T2, D(4) dopamine receptor; assay: In vitro effective concentration tested on HEK293 cells co-transfected with human D4.4 receptor using FLIPR assay; type: cell-based
Outline: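 Human D4.4 receptor co-expressed with Gαqo5 in HEK293 cells, plated at 20 000 cells/well and grown 2 days. Loaded with 4 µM Fluo-4 and 0.04% Pluronic F-127 in DPBS with glucose and pyruvate for 1 h at 23 °C, then washed. Compound added and fluorescence read over 3 min on FLIPR. […] EC50 is the concentration giving half-maximal response.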

D(4) dopamine receptor [7] = molecular target: T3, D(4) dopamine receptor (Rattus norvegicus, UniProt P30729); assay: In vitro effective concentration tested on HEK293 cells co-transfected with rat Dopamine receptor D4 using FLIPR assay; type: cell-based
T3 sequence (P30729 whole entry): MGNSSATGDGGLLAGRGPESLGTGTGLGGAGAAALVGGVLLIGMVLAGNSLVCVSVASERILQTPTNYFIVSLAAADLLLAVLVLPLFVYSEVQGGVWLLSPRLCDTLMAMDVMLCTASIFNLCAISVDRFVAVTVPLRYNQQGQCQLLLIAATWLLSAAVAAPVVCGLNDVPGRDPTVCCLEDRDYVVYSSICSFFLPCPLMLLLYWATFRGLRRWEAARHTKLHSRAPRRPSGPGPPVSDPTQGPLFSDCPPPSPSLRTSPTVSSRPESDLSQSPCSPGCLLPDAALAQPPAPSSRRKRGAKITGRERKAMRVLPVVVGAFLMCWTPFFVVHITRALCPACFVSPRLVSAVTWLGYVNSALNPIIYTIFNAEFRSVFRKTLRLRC

[8] = molecular target: D(2) dopamine receptor (Rattus norvegicus) (UniProt P61169); assay: In vitro efficacy tested on rat Dopamine receptor D2 were co-expressed with GRqo5 in HEK293 cells using FLIPR assay (Efficacy relative to 10 uM dopamine); type: cell-based
Chain of D(2) dopamine receptor (Rattus norvegicus) (P61169 whole entry): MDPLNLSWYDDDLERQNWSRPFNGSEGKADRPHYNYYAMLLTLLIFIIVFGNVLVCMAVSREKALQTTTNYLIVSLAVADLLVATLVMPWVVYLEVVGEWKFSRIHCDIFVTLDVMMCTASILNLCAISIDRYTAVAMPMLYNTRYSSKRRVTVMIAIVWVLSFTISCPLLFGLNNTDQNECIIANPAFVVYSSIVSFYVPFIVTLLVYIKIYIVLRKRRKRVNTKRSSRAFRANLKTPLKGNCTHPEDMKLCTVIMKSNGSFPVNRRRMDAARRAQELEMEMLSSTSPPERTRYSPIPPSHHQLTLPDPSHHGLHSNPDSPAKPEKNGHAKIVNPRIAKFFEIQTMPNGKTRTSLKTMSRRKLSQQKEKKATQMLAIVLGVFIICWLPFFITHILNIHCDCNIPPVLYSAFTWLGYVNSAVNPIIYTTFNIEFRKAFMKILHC

D(4) dopamine receptor [9] = molecular target: T2, D(4) dopamine receptor; assay: In vitro inhibitory concentration tested on human D4.4 receptor in HEK293 cells using FLIPR assay; type: cell-based
D(4) dopamine receptor [10] = molecular target: T2, D(4) dopamine receptor; assay: In vitro binding affinity tested on HEK293 cells co-transfected with human D4.4 receptor using [3H]spiperone as a radioligand […]; type: cell-based
Outline: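 Competition binding to membranes from HEK-293 cells transfected with human D4.4, stored at −80 °C. Radioligand was 0.1 nM [3H]-spiperone, incubated 2 h in 50 mM Tris-HCl pH 7.4 with 5 mM KCl, 120 mM NaCl, 5 mM MgCl2 and 1 mM EDTA. Compounds were in buffer with 0.1% ascorbic acid. Samples were filtered through glass fibre and washed three times with cold Tris. Bound radioactivity was counted by scintillation to give Ki.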

Structure (SMILES): c1cnc(N2CCN(Cc3nc4ccccc4[nH]3)CC2)nc1
- Efficacy [2]: 49%
- Activity (Rattus norvegicus [3]): 85%
- Effective dose (Rattus norvegicus [4]): 0.1 µM/kg
- pEC50 (D(4) dopamine receptor [5]): 7.35

Structure (SMILES): CS(=O)(=O)c1cccnc1N1CCN(Cc2nc3ccccc3[nH]2)CC1
- Efficacy [2]: 27%
- pEC50 (D(4) dopamine receptor [5]): 6.87

Structure (SMILES): Fc1cccnc1N1CCN(Cc2nc3ccccc3[nH]2)CC1
- Efficacy [2]: 27%
- Activity (Rattus norvegicus [3]): 75%
- Effective dose (Rattus norvegicus [4]): 0.01 µM/kg
- pEC50 (D(4) dopamine receptor [5]): 7.62

Structure (SMILES): Cn1c(CN2CCN(c3ccccn3)CC2)nc2ccccc21
- Efficacy [1]: inactive

Structure (SMILES): C[C@@H]1CN(c2ccccn2)CCN1Cc1nc2ccccc2[nH]1
- Efficacy [2]: 34%
- pEC50 (D(4) dopamine receptor [5]): 7.19

Structure (SMILES): Brc1cc(Br)c2[nH]c(CN3CCN(c4ccccn4)CC3)nc2c1
- Efficacy [2]: 37%
- Activity (Rattus norvegicus [3]): 60%
- Effective dose (Rattus norvegicus [4]): 0.03 µM/kg
- pEC50 (D(4) dopamine receptor [5]): 6.38

Structure (SMILES): FC(F)(F)c1ccnc(N2CCN(Cc3nc4ccccc4[nH]3)CC2)n1
- Efficacy [1]: inactive

Structure (SMILES): CCc1cnc(N2CCN(Cc3nc4ccccc4[nH]3)CC2)nc1
- Efficacy [1]: inactive

Structure (SMILES): C[C@H]1CN(c2ccccn2)CCN1Cc1nc2ccccc2[nH]1
- Efficacy [2]: 43%
- pEC50 (D(4) dopamine receptor [5]): 7.28

Structure (SMILES): N#Cc1cccnc1N1CCN(Cc2nc3ccccc3[nH]2)CC1
- Efficacy [2]: 50%
- pEC50 (D(4) dopamine receptor [5]): 7.86

Structure (SMILES): C1=C(c2ccccn2)CCN(Cc2nc3ccccc3[nH]2)C1
- Efficacy [2]: 63%
- Activity (Rattus norvegicus [3]): 75%
- pEC50 (D(4) dopamine receptor [6]): 7.96
- Effective dose (Rattus norvegicus [4]): 0.03 µM/kg

Structure (SMILES): O=C(N1CCCC1)n1c(CN2CCN(c3ccccn3)CC2)nc2ccccc21
- Efficacy [1]: inactive

Structure (SMILES): COc1ccccc1C1CCN(Cc2nc3ccccc3[nH]2)CC1
- Efficacy [2]: 34%
- pEC50 (D(4) dopamine receptor [5]): 7.00

Structure (SMILES): c1ccc(C2CCN(Cc3nc4ccccc4[nH]3)CC2)nc1
- Efficacy [2]: 51%
- pEC50 (D(4) dopamine receptor [5]): 7.85

Structure (SMILES): CC(C)n1c(CN2CCN(c3ccccn3)CC2)nc2ccccc21
- Efficacy [1]: inactive

Structure (SMILES): NCCc1ccc(O)c(O)c1 [DOPAMINE]
- pEC50 (D(4) dopamine receptor [7]): 8.62
- Efficacy [8]: 100%

Structure (SMILES): CCn1c(CN2CCN(c3ccccn3)CC2)nc2ccccc21
- Efficacy [1]: inactive

Structure (SMILES): c1cnnc(N2CCN(Cc3nc4ccccc4[nH]3)CC2)c1
- Efficacy [1]: inactive

Structure (SMILES): c1ccc(Cn2c(CN3CCN(c4ccccn4)CC3)nc3ccccc32)cc1
- Efficacy [1]: inactive

Structure (SMILES): c1ccc(N2CCN(CCc3nc4ccccc4[nH]3)CC2)nc1
- Efficacy [2]: 62%
- pEC50 (D(4) dopamine receptor [5]): 7.64

Structure (SMILES): Cc1ccc(N2CCN(Cc3nc4ccccc4[nH]3)CC2)cc1C
- pIC50 (D(4) dopamine receptor [9]): 8.30
- pKi (D(4) dopamine receptor [10]): 8.82

Structure (SMILES): CN(C)C(=O)n1c(CN2CCN(c3ccccn3)CC2)nc2ccccc21
- Efficacy [1]: inactive

Structure (SMILES): O=[N+]([O-])c1cccnc1N1CCN(Cc2nc3ccccc3[nH]2)CC1
- Efficacy [1]: inactive

Structure (SMILES): Clc1cccnc1N1CCN(Cc2nc3ccccc3[nH]2)CC1
- Efficacy [1]: inactive

Structure (SMILES): Fc1ccc2[nH]c(CN3CCN(c4ccccn4)CC3)nc2c1
- Efficacy [2]: 57%
- Activity (Rattus norvegicus [3]): 75%
- Effective dose (Rattus norvegicus [4]): 0.01 µM/kg
- pEC50 (D(4) dopamine receptor [5]): 8.10

Structure (SMILES): Cc1ccc(C)c(N2CCN(Cc3nc4ccccc4[nH]3)CC2)c1
- pIC50 (D(4) dopamine receptor [9]): 9.00
- pKi (D(4) dopamine receptor [10]): 8.42

Structure (SMILES): C1=C(c2ccccc2)CCN(Cc2nc3ccccc3[nH]2)C1
- Efficacy [2]: 48%
- pEC50 (D(4) dopamine receptor [6]): 6.64

Structure (SMILES): COc1ccc2[nH]c(CN3CCN(c4ccccn4)CC3)nc2c1
- Efficacy [1]: inactive

Structure (SMILES): CN1CCc2cccc3c2[C@H]1Cc1ccc(O)c(O)c1-3 [APOMORPHINE]
- Activity (Rattus norvegicus [3]): 91%
- pEC50 (D(4) dopamine receptor [7]): 8.26
- Efficacy [8]: 103%
- Effective dose (Rattus norvegicus [4]): 0.1 µM/kg

Structure (SMILES): Clc1ccc(N2CCN(Cc3nc4ccccc4[nH]3)CC2)nn1
- Efficacy [1]: inactive

Continued, in another order:

- Efficacy [1]: inactive
Structure (SMILES): CCc1ccccc1N1CCN(Cc2nc3ccccc3[nH]2)CC1

- Efficacy [1]: inactive
Structure (SMILES): c1ccc(Cc2ccccc2N2CCN(Cc3nc4ccccc4[nH]3)CC2)nc1

- Efficacy [2]: 39%
- pEC50 (D(4) dopamine receptor [5]): 8.14
Structure (SMILES): Clc1ccccc1N1CCN(Cc2nc3ccccc3[nH]2)CC1

- Efficacy [2]: 36%
- pEC50 (D(4) dopamine receptor [5]): 7.44
Structure (SMILES): Cc1cccc(N2CCN(Cc3nc4ccccc4[nH]3)CC2)n1
- Activity (Rattus norvegicus [3]): 62%
- Effective dose (Rattus norvegicus [4]): 0.03 µM/kg

- Efficacy [2]: 42%
- pEC50 (D(4) dopamine receptor [5]): 7.83
Structure (SMILES): Fc1ccccc1N1CCN(Cc2nc3ccccc3[nH]2)CC1
- Activity (Rattus norvegicus [3]): 70%
- Effective dose (Rattus norvegicus [4]): 0.01 µM/kg

- Efficacy [1]: inactive
Structure (SMILES): Cc1cccc(C)c1N1CCN(Cc2nc3ccccc3[nH]2)CC1

- Efficacy [2]: 42%
- pEC50 (D(4) dopamine receptor [5]): 7.07
Structure (SMILES): CSc1ccccc1N1CCN(Cc2nc3ccccc3[nH]2)CC1

- Efficacy [2]: 31%
- pEC50 (D(4) dopamine receptor [5]): 7.60
Structure (SMILES): CCOc1ccccc1N1CCN(Cc2nc3ccccc3[nH]2)CC1

- Efficacy [2]: 48%
- pEC50 (D(4) dopamine receptor [5]): 7.91
Structure (SMILES): COc1ccccc1N1CCN(Cc2nc3ccccc3[nH]2)CC1
- Activity (Rattus norvegicus [3]): 60%
- Effective dose (Rattus norvegicus [4]): 0.01 µM/kg

- Efficacy [2]: 46%
- pEC50 (D(4) dopamine receptor [5]): 7.84
Structure (SMILES): N#Cc1ccccc1N1CCN(Cc2nc3ccccc3[nH]2)CC1
- Activity (Rattus norvegicus [3]): 65%
- Effective dose (Rattus norvegicus [4]): 0.003 µM/kg

- Efficacy [1]: inactive
Structure (SMILES): Oc1ccc(N2CCN(Cc3nc4ccccc4[nH]3)CC2)nn1

- Efficacy [1]: inactive
Structure (SMILES): Oc1ccccc1N1CCN(Cc2nc3ccccc3[nH]2)CC1

- Efficacy [2]: 40%
- pEC50 (D(4) dopamine receptor [5]): 8.41
Structure (SMILES): O=[N+]([O-])c1ccccc1N1CCN(Cc2nc3ccccc3[nH]2)CC1
